In ChEMBL document CHEMBL1132303, “Novel pyrimidine and purine derivatives of L-ascorbic acid: synthesis and biological evaluation” (J Med Chem, 1999):

Tests used:
HEL [1] = assay: The compound was tested for antiviral activity by measuring the concentration required to reduce plaque formation against Varicella zoster TK+OKA strain; assay type: functional, cell-based; conditions: Homo sapiens
Procedure, shortened: (§1)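 Plaque reduction in human embryonic lung cells with 20 PFU virus input. EC50 is the concentration that cuts plaque formation by 50%.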

HEL [2] = assay: The compound was tested for antiviral activity by measuring the concentration required to reduce plaque formation against Varicella zoster TK+YS strain; assay type: functional, cell-based; conditions: Homo sapiens; procedure, shortened: as §1
HEL [3] = assay: The compound was tested for cytotoxic concentration required to reduce human embryonic lung cell growth by 50%; assay type: functional, cell-based
Procedure, shortened: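 Human embryonic lung cell growth measured. Value is the concentration reducing cell growth by 50%.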

HEL [4] = assay: The compound was tested for antiviral activity by measuring the concentration required to reduce plaque formation against Varicella zoster TK-(deficient) 07/1 strain; assay type: functional, cell-based; conditions: Homo sapiens; procedure, shortened: as §1
HEL [5] = assay: The compound was tested for antiviral activity by measuring the concentration required to reduce plaque formation against Varicella zoster TK-(deficient) YS/R strain; assay type: functional, cell-based; conditions: Homo sapiens; procedure, shortened: as §1
HEL [6] = assay: Minimum cytotoxic concentration that causes a microscopically detectable alteration of cell morphology in human embryonic lung cells; assay type: functional, cell-based
Procedure, shortened: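 Human embryonic lung cells checked under the microscope. Minimum concentration producing a detectable change in cell morphology.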

FM3A = assay: The compound was tested for growth inhibitory activity against FM3A/0 tumor cell lines; assay type: functional, cell-based; conditions: Mus musculus
[7] = system: Hef522 normal fibroblasts (human); assay: The compound was tested for growth inhibitory activity against normal fibroblast (Hef522)
MCF7 = assay: The compound was tested for growth inhibitory activity against MCF-7 tumor cell lines; assay type: functional, cell-based; conditions: Homo sapiens
Procedure, shortened: (§2)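 Monolayer cells in DMEM with 10% FBS, 2 mM glutamine, penicillin/streptomycin, 37 °C, 5% CO2, plated at 1.5 × 10^4/mL (HeLa, Hep2, MCF7, MiaPaCa2) or 2 × 10^4/mL (Hef522). MTT read-out, percent growth versus untreated controls. Mean of three parallel samples in three experiments; IC50 reported.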

MOLT-4 = assay: The compound was tested for growth inhibitory activity against Molt4/C8 tumor cell lines; assay type: functional, cell-based; conditions: Homo sapiens
L1210 = assay: The compound was tested for growth inhibitory activity against L1210/0 tumor cell lines; assay type: functional, cell-based; conditions: Mus musculus
CCRF-CEM = assay: The compound was tested for growth inhibitory activity against CEM/0 tumor cell lines; assay type: functional, cell-based; conditions: Homo sapiens
HEL [8] = assay: The compound was tested for antiviral activity by measuring the concentration required to reduce plaque formation against cytomegalo virus AD-169 strain; assay type: functional, cell-based; conditions: Homo sapiens; procedure, shortened: as §1
MIA PaCa-2 = assay: The compound was tested for growth inhibitory activity against MiaPaCa2 tumor cell lines; assay type: functional, cell-based; conditions: Homo sapiens; procedure, shortened: as §2
HeLa = assay: The compound was tested for growth inhibitory activity against HeLa tumor cell lines; assay type: functional, cell-based; conditions: Homo sapiens; procedure, shortened: as §2
HEp-2 = assay: The compound was tested for growth inhibitory activity against Hep2 tumor cell lines; assay type: functional, cell-based; conditions: Homo sapiens; procedure, shortened: as §2
HEL [9] = assay: The compound was tested for antiviral activity by measuring the concentration required to reduce plaque formation against cytomegalo virus Davis strain; assay type: functional, cell-based; conditions: Homo sapiens; procedure, shortened: as §1

Row | Compound | IC50 (HEL [1]) | IC50 (HEL [2]) | IC50 (HEL [3]) | IC50 (HEL [4]) | IC50 (HEL [5]) | MCC (HEL [6]) | IC50 (FM3A) | IC50 [7] | IC50 (MCF7) | IC50 (MOLT-4) | IC50 (L1210) | IC50 (CCRF-CEM) | IC50 (HEL [8]) | IC50 (MIA PaCa-2) | IC50 (HeLa) | IC50 (HEp-2) | IC50 (HEL [9])
1 | Nc1nc2c(ncn2COCCO)c(=O)[nH]1 [ACYCLOVIR] | 0.16 µM | 0.78 µM | > 100 µM | 17 µM | 12 µM | > 50 µM |  |  |  |  |  |  |  |  |  |  | 
2 | O=C1O/C(=C\Cn2cc(Br)c(=O)[nH]c2=O)C(OCc2ccccc2)=C1OCc1ccccc1 | 1.3 µM | > 2 µM | 3 µM | > 2 µM | 1 µM | 5 µM | 17.1 µM | 30 µM | 40 µM | 3.9 µM | 7.5 µM | 3.5 µM | > 2 µM | 80 µM | 30 µM | 90 µM | > 2 µM
3 | Nc1nc2c(ncn2COC(CO)CO)c(=O)[nH]1 [GANCICLOVIR] |  |  | > 50 µM |  |  | > 50 µM |  |  |  |  |  |  | 1 µM |  |  |  | 5 µM
4 | O=C1O/C(=C\Cn2cc(I)c(=O)[nH]c2=O)C(OCc2ccccc2)=C1OCc1ccccc1 | 1.3 µM | 1.4 µM | 3 µM | > 2 µM | 1 µM | 5 µM | 22.6 µM | 40 µM | 70 µM | 3.9 µM | 7.5 µM | 3.3 µM | > 2 µM | 80 µM | 30 µM | 10 µM | > 2 µM
5 | O=C1O/C(=C\Cn2ccc(=O)[nH]c2=O)C(OCc2ccccc2)=C1OCc1ccccc1 | 3 µM | 3.4 µM | 5 µM | 3.4 µM | 1.8 µM | 20 µM | 17.7 µM | 50 µM | 20 µM | 4.8 µM | 12.9 µM | 13 µM | 3.5 µM | 30 µM | 50 µM | 40 µM | 3.5 µM
6 | O=C1O/C(=C\Cn2cnc3c(-n4cccc4)ncnc32)C(OCc2ccccc2)=C1OCc1ccccc1 | 1.2 µM | 1.5 µM | 4 µM | 2.8 µM | 0.6 µM | 20 µM | > 200 µM | > 100 µM | > 100 µM | 3.9 µM | 110 µM | 5.8 µM | > 0.5 µM | > 100 µM | 70 µM | > 100 µM | > 0.5 µM
7 | O=c1[nH]c(=O)n([C@H]2C[C@H](O)[C@@H](CO)O2)cc1/C=C/Br [BRIVUDINE] | 0.001 µM | 0.005 µM | > 100 µM | > 50 µM | > 50 µM | > 50 µM |  |  |  |  |  |  |  |  |  |  | 
8 | O=C1O/C(=C\Cn2cc(F)c(=O)[nH]c2=O)C(OCc2ccccc2)=C1OCc1ccccc1 | 2.6 µM | 3.8 µM | 9 µM | 3.5 µM | 2.7 µM | 20 µM | 3.4 µM | 40 µM | 60 µM | 10.9 µM | 5.1 µM | 15.1 µM | 3.5 µM | 40 µM | 40 µM | 20 µM | 3.5 µM
9 | O=C1O/C(=C\Cn2cc(Cl)c(=O)[nH]c2=O)C(OCc2ccccc2)=C1OCc1ccccc1 | 1.3 µM | > 2 µM | 3 µM | > 2 µM | 1 µM | 5 µM | 16.9 µM | 30 µM | 60 µM | 6.1 µM | 12.2 µM | 6 µM | > 2 µM | 40 µM | 40 µM | 20 µM | > 2 µM
10 | O=C1O/C(=C\Cn2cc(C(F)(F)F)c(=O)[nH]c2=O)C(OCc2ccccc2)=C1OCc1ccccc1 | 0.3 µM | 0.5 µM | 1 µM | 0.5 µM | 0.3 µM | 2 µM | 3.6 µM | 60 µM | 40 µM | 0.9 µM | 2 µM | 1.6 µM | > 0.5 µM | 30 µM | 20 µM | 40 µM | 0.4 µM
11 | O=C1O/C(=C/Cn2cnc3ncnc(Cl)c32)C(OCc2ccccc2)=C1OCc1ccccc1 | 5 µM | > 5 µM | 20 µM | > 5 µM | 3.8 µM | 20 µM | 11.4 µM | 20 µM | > 100 µM | 6.8 µM | 4.1 µM | 4.4 µM | > 5 µM | 40 µM | 30 µM | 60 µM | > 5 µM
12 | O=C1O/C(=C\Cn2cnc3c(Cl)ncnc32)C(OCc2ccccc2)=C1OCc1ccccc1 | > 5 µM | > 5 µM | 8 µM | > 5 µM | > 5 µM | 20 µM | 16.4 µM | 50 µM | 40 µM | 14.8 µM | 11.6 µM | 15.9 µM | > 5 µM | 60 µM | 30 µM | 60 µM | > 5 µM
